From ChEMBL document CHEMBL2424622, “Development of amino-pyrimidine inhibitors of c-Jun N-terminal kinase (JNK): kinase profiling guided optimization of a 1,2,3-benzotriazole lead” (Bioorg Med Chem Lett, 2013) come the findings set out here.

Some results are limits rather than exact numbers.

The subject of assay [1] is Mast/stem cell growth factor receptor Kit (Homo sapiens), P10721 [D816V]. Description: Competitive binding affinity to KIT D816V mutant (unknown origin) at 10 uM in presence of ATP relative to control.
The target of assay [2] is Mitogen-activated protein kinase kinase kinase 20 (Homo sapiens) (UniProt Q9NYL2). Description: Competitive binding affinity to ZAK (unknown origin) at 10 uM in presence of ATP relative to control.
Assay [3] deals with T1, Serine/threonine-protein kinase DCLK3 (Homo sapiens) (UniProt Q9C098).
T1 sequence (whole entry): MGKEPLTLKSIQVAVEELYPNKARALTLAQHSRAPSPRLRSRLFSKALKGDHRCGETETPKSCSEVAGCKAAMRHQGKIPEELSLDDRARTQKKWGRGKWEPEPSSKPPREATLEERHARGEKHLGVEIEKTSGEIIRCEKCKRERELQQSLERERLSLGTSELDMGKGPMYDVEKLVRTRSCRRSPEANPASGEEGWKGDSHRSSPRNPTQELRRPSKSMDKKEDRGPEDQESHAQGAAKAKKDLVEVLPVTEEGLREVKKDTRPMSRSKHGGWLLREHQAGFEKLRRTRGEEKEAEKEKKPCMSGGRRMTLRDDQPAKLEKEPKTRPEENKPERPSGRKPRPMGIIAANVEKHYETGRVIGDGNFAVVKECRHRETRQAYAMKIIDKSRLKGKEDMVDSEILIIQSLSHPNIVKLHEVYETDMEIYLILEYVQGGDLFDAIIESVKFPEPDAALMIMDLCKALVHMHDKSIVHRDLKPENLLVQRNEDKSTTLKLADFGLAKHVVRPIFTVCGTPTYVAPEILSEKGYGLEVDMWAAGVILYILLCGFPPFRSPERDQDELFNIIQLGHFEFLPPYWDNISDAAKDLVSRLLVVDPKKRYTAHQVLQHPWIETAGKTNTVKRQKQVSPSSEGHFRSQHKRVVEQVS
Kind of assay: Competitive binding affinity to DCAMKL3 (unknown origin) at 10 uM in presence of ATP relative to control.

In assay [4] the target is Insulin receptor-related protein (Homo sapiens) (UniProt P14616). Description: Competitive binding affinity to INSRR (unknown origin) at 10 uM in presence of ATP relative to control.
Assay [5] concerns the target Serine/threonine-protein kinase 26 (Homo sapiens) (UniProt Q9P289). Kind of assay: Competitive binding affinity to MST4 (unknown origin) at 10 uM in presence of ATP relative to control.
For assay [6], the target named is T2, MAP/microtubule affinity-regulating kinase 4 (Homo sapiens) (UniProt Q96L34).
T2 sequence (whole entry): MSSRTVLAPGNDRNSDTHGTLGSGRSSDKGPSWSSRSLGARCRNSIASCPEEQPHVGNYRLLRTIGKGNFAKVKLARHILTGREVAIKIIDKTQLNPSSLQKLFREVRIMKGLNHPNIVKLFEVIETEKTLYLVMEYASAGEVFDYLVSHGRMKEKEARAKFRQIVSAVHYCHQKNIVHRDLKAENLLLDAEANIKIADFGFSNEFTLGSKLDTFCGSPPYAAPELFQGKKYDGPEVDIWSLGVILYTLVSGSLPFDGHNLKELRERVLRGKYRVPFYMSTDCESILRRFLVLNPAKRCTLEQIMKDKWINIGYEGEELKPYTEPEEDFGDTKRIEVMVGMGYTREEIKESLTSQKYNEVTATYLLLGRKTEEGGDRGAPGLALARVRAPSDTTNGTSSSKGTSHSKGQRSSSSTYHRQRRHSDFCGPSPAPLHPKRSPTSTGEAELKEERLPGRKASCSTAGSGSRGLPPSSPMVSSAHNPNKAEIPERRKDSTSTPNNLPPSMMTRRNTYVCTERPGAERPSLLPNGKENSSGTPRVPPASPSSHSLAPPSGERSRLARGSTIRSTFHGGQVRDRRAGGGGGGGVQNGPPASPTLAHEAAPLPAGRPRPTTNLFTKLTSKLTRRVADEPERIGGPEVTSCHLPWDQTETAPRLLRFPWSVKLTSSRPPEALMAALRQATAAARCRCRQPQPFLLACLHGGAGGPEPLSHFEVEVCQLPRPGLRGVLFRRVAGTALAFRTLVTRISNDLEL
Description: Competitive binding affinity to MARK4 (unknown origin) at 10 uM in presence of ATP relative to control. A digest of the protocol:
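In vitro ATP-site competition binding assay across a diverse panel of 128 kinases, with compound tested at a single concentration. Kinase selectivity scores (S15) were calculated from the panel profiles.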

Assay [7] concerns the target T3, Serine/threonine-protein kinase Nek5 (Homo sapiens) (UniProt Q6P3R8).
T3 sequence (whole entry): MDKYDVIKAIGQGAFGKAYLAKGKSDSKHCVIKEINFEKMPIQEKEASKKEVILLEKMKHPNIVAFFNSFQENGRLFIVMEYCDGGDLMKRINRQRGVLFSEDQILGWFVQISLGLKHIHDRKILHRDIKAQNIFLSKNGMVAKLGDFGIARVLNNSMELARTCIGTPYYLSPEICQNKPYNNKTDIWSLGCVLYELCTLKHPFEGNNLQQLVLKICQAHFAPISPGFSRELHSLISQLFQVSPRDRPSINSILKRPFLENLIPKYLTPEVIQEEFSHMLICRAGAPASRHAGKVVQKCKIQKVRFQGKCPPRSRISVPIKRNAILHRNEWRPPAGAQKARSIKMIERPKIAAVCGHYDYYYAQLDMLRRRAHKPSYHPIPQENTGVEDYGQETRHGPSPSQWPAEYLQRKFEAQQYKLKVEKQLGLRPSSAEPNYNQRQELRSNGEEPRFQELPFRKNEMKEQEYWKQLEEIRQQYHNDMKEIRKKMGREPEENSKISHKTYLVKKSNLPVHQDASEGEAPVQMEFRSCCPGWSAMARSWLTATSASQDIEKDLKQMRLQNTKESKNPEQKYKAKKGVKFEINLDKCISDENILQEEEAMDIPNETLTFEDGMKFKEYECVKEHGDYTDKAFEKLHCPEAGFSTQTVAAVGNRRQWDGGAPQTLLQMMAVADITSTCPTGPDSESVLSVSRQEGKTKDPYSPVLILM
Kind of assay: Competitive binding affinity to NEK5 (unknown origin) at 10 uM in presence of ATP relative to control.

Assay [8] addresses Ribosomal protein S6 kinase alpha-1 (Homo sapiens, UniProt Q15418). Description: Competitive binding affinity to RPS6KA1 kinase domain 2 (unknown origin) at 10 uM in presence of ATP relative to control.
In assay [9] the target is Serine/threonine-protein kinase 32B (Homo sapiens) (UniProt Q9NY57). Description: Competitive binding affinity to YANK2 (unknown origin) at 10 uM in presence of ATP relative to control.
Serine/threonine-protein kinase 32B (Homo sapiens), sequence (Q9NY57 whole entry): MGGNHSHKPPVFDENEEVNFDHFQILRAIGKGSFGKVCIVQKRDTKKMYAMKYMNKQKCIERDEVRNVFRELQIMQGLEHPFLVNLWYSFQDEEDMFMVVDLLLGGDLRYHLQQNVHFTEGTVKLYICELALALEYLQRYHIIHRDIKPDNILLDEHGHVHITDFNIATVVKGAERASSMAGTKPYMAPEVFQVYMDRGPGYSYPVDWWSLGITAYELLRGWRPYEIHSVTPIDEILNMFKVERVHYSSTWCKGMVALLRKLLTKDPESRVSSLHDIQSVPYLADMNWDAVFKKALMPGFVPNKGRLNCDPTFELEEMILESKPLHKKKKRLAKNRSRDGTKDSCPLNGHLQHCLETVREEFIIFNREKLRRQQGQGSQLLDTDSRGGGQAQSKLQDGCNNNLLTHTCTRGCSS

Mast/stem cell growth factor receptor Kit (Homo sapiens), P10721 [D816V], sequence (P10721 whole entry D816V): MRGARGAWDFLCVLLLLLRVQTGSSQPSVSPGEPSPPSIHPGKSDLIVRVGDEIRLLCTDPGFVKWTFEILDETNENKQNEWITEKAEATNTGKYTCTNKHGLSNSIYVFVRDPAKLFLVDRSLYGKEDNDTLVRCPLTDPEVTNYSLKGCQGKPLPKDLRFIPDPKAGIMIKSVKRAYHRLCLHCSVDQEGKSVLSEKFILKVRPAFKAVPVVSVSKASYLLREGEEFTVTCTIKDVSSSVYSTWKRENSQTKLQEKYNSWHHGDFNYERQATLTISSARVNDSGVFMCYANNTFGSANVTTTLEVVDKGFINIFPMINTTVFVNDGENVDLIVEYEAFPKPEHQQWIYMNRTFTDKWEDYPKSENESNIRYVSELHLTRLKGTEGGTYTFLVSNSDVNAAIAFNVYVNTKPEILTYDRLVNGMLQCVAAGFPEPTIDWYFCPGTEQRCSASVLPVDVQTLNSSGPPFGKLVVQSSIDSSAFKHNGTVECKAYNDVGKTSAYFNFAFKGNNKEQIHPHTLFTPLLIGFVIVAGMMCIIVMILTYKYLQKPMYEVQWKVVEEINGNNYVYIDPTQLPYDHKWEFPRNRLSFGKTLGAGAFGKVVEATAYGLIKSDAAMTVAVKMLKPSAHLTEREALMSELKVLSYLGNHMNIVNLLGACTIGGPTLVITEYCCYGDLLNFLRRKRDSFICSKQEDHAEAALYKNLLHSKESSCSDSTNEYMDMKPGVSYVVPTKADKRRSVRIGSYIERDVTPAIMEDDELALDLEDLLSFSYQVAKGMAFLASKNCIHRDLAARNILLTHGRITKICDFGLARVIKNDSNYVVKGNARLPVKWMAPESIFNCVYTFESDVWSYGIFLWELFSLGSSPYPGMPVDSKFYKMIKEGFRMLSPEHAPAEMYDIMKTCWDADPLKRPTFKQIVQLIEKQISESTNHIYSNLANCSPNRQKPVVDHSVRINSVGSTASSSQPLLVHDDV
Mitogen-activated protein kinase kinase kinase 20 (Homo sapiens), sequence (Q9NYL2 2-800 limits assumed): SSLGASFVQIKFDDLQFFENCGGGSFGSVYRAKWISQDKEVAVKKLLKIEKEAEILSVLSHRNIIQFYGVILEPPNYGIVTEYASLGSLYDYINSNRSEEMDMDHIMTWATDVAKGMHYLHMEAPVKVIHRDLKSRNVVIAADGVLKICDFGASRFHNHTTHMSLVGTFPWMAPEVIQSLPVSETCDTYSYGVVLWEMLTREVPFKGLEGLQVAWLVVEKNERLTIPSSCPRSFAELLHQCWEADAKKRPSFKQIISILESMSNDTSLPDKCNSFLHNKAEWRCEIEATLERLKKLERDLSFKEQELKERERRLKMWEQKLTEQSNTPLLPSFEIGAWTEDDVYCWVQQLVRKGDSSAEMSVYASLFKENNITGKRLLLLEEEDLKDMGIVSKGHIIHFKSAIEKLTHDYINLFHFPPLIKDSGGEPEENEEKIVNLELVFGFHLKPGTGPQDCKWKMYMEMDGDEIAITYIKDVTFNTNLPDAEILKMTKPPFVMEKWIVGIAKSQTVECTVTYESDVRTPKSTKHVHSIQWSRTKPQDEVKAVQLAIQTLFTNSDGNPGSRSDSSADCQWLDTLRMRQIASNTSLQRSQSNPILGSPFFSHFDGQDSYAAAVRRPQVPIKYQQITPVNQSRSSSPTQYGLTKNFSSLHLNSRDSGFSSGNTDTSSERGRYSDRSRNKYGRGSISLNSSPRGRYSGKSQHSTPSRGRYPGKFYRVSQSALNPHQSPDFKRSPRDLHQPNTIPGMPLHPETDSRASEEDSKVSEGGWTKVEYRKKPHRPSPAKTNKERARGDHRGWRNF
Serine/threonine-protein kinase 26 (Homo sapiens), sequence (Q9P289 2-416 limits assumed): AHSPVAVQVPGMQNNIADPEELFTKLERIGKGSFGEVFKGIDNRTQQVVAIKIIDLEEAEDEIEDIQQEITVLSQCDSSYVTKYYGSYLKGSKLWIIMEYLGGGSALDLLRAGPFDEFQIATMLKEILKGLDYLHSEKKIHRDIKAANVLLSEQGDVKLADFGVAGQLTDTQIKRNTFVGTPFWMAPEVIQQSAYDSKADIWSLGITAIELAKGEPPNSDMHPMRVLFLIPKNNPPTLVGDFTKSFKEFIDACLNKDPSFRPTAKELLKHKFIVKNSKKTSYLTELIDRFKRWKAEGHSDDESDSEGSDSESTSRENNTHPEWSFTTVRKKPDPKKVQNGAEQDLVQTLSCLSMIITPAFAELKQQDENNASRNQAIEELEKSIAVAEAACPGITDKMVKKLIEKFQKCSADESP
Ribosomal protein S6 kinase alpha-1, sequence (Q15418 whole entry, the tested form may be a part): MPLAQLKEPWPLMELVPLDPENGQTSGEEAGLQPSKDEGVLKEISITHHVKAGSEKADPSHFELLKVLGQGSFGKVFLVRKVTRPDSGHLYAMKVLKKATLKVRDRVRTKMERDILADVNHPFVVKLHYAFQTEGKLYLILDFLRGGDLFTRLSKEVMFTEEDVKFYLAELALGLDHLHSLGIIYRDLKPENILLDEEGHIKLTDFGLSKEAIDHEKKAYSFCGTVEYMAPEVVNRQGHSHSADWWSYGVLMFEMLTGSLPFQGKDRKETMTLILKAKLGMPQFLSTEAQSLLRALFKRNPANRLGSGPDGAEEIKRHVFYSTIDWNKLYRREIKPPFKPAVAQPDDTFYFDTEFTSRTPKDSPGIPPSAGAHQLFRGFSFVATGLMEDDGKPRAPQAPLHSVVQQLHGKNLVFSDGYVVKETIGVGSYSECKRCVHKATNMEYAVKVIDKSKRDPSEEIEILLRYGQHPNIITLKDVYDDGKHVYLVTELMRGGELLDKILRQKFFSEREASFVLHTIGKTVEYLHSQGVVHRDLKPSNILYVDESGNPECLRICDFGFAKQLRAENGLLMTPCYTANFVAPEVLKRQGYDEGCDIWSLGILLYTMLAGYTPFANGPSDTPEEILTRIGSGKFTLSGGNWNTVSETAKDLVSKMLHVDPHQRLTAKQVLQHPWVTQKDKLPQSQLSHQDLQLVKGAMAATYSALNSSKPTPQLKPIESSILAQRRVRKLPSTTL
Insulin receptor-related protein (Homo sapiens), sequence (P14616 27-742 limits assumed): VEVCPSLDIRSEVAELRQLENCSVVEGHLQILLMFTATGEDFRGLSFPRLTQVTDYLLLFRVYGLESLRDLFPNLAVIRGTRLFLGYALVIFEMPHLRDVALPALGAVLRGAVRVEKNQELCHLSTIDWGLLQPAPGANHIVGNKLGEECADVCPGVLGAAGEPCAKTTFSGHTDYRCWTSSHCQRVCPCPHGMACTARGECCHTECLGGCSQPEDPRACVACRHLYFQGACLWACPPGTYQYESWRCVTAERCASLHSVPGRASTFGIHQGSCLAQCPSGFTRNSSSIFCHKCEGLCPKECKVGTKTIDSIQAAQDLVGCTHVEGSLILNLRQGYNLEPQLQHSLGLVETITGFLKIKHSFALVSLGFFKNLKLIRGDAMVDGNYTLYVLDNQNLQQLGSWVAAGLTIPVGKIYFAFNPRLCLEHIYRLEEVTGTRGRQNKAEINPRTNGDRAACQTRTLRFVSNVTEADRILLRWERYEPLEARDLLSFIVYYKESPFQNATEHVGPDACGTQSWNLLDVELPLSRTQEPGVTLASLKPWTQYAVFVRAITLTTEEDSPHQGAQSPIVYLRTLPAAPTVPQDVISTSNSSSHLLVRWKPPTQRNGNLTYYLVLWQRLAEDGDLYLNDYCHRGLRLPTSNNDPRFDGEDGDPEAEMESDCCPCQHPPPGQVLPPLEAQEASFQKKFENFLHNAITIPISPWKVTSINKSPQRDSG
Insulin receptor-related protein (Homo sapiens), sequence (P14616 747-1297 limits assumed): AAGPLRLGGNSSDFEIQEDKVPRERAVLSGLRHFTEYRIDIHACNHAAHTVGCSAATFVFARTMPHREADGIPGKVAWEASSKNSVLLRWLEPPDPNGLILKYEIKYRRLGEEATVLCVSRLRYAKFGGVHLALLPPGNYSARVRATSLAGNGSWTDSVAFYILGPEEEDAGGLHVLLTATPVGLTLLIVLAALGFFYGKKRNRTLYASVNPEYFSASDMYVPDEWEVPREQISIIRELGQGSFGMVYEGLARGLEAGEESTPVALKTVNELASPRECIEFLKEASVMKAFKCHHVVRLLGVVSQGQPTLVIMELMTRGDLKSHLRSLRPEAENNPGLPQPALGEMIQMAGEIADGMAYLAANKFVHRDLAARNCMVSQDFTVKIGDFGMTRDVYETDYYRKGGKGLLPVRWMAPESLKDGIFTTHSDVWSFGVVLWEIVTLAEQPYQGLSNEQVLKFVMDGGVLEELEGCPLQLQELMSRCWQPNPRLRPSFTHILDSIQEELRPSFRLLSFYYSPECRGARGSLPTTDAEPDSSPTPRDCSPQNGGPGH

Take `O[C@H]1CC[C@H](Nc2nccc(-n3ccc4ccccc43)n2)CC1`: the inhibition (usually the change of the read-out against control, counted positive when it falls) in assay [1] was less than 50%; in assay [2] it was less than 50%; in assay [3] it was 84%; in assay [4], less than 50%; in assay [5], 80%; in assay [6] it was less than 50%. Moreover, the inhibition is less than 50% in assay [7], 95% in assay [8] and less than 50% in assay [9].

As for `O[C@H]1CC[C@H](Nc2nccc(-n3nnc4ccccc43)n2)CC1`, the inhibition in assay [1] was 98%; in assay [2], 76%; in [3] it was 92%; in assay [4], less than 50%; in assay [5], 79%; in [6], less than 50%. In addition, the inhibition in assay [7] was 95%; in assay [8] it was 100%; in [9] it was less than 50%.

For the compound `CS(=O)(=O)CCCOc1cccc2c1ccn2-c1ccnc(N[C@H]2CC[C@H](C(=O)N3CCC(O)CC3)CC2)n1`, the inhibition in assay [3] and in [7] was greater than 85% each time.

For the compound `O[C@H]1CC[C@H](Nc2nccc(-n3ncc4ccccc43)n2)CC1`, the inhibition in [1] was 63%; in [2], less than 50%; in [3], 73%; in assay [4], less than 50%; in [5], 76%; in assay [6], less than 50%. Also, the inhibition in assay [7] is 71%; in assay [8], 100%; in [9], less than 50%.

`O[C@H]1CC[C@H](Nc2nccc(-c3n[nH]c4ccccc34)n2)CC1`: the inhibition is 94% in [1]; 98% in [4]; 94% in [5]; 67% in [6]; less than 50% in assay [9].
